Here are results for 22 compounds from ChEMBL document CHEMBL4138225, “Development of novel anti-filarial agents using carbamo(dithioperoxo)thioate derivatives” (Eur J Med Chem, 2018).

Data set [1] concerns Setaria cervi. Put plainly: Induction of chromatin condensation in Setaria cervi microfilariae by Hoechst 33342 staining-based […] microscopic analysis. It is filed as functional, organism-based. Summed up:
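Treated mf washed in PBS (pH 7.2), fixed in paraformaldehyde and stained 5 min with 1 mg/mL Hoechst 33342. Mounted on poly-L-lysine slides and imaged by fluorescence microscopy at […].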

The subject of data set [2] is Setaria cervi. In words: Antifilarial activity against Setaria cervi microfilariae assessed as reduction in worm movement measured every 6 hrs up to 24 hrs by microscopy. It is filed as functional, organism-based. In short, it runs like this: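 About 1×10^5 S. cervi mf per well in RPMI-1640 with 10% FBS at 5% CO2, given a dose series. Motility checked by microscope every 6 h up to 24 h and scored 4 (highly motile) down to 0 (dead). IC50 and MIC calculated from scores; three experiments in triplicate, mean ± SE.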

Data set [3] has as its system Setaria cervi. Put plainly: Antifilarial activity against Setaria cervi microfilariae after 3 hrs by trypan blue exclusion assay. It is filed as functional, organism-based. In short, it runs like this:
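After treatment, the culture was mixed and 100 μL holding parasites moved into fresh medium and put back in the CO2 incubator. Viability read by trypan blue staining, dead worms blue. Viability % = live / total microfilariae.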

Data set [4] has as its system Setaria cervi. In words: Antifilarial activity against Setaria cervi microfilariae after 3 hrs.
The test system of data set [5] is Setaria cervi. Put plainly: Antifilarial activity against Setaria cervi microfilaria forms after 24 hrs by MTT assay. It is filed as functional, organism-based. In short, it runs like this:
(§1)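 S. cervi mf or adults cultured in RPMI-1640 with 10% FBS, 5% CO2, 24 h with compounds dissolved in DMSO. Worms washed in PBS, ~1×10^3 put in 0.25 mg/ml MTT for 2 h at 37 °C in the dark. Formazan dissolved in DMSO, A595. Percent inhibition computed, LC50 fitted; at least four repeats, mean ± SE.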

Data set [6] relates to Setaria cervi. Put plainly: Antifilarial activity against Setaria cervi adult after 3 hrs by trypan blue exclusion assay. The format is functional, organism-based.
In data set [7] the test system is Setaria cervi. In words: Antifilarial activity against Setaria cervi microfilariae after 24 hrs by MTT assay. It is filed as functional. Summed up: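 Bovine S. cervi microfilariae incubated with compounds (DMSO-dissolved) in RPMI-1640 + 10% FBS, 5% CO2, 24 h. Worms washed in PBS; ~1×10^3 suspended in 0.3 ml MTT 0.25 mg/ml, 37 °C 2 h in dark. Formazan dissolved in DMSO, absorbance at 595 nm. Percent inhibition computed; LC50 fitted; ≥4 repeats, mean ± SE.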
(Formazan colour is commonly taken as a measure of viable cells.)

Data set [8] deals with Setaria cervi. Put plainly: Antifilarial activity against Setaria cervi adult after 24 hrs by MTT assay. It is filed as functional, organism-based. Summed up: as §1
The subject of data set [9] is Setaria cervi. Put plainly: Antifilarial activity against Setaria cervi oocytes after 24 hrs by MTT assay. The format is functional, organism-based.
Data set [10] has as its system Setaria cervi. Put plainly: Induction of reactive oxygen species generation in Setaria cervi microfilariae at 1 to 10 uM by NBT assay. It is filed as functional, organism-based. In short, it runs like this:
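Treated mf or adults pelleted at 7500 rpm, washed in PBS (50 mM, pH 7.0), then incubated in 2% NBT for 2 h at 37 °C. Washed in PBS and methanol, formazan dissolved in 2M KOH/DMSO for 10–15 min at room temperature, absorbance read at 620 nm.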

Data set [11] relates to WI-38. In words: Cytotoxicity against human WI38 cells after 24 hrs by MTT assay. It is filed as cell-based. The conditions noted are these: WI-38, 24 h. In short, it runs like this: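 WI-38 normal human lung fibroblasts, 2.0×10^4 per well, grown 24 h, then treated 24 h at 0–50 µg/mL. MTT 0.5 mg/mL added in phenol red-free RPMI with 5% FBS, 4 h at 37 °C, 5% CO2. Formazan dissolved in DMSO, A570.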

The nature of data set [12]: Selectivity ratio of IC50 for human WI38 cells to IC50 for Setaria cervi microfilariae. It is filed as toxicity. The conditions noted are these: read-out: Ratio IC50.

SMILES strings stand for the structures. In brackets after ≈: the same amount, converted by molar mass. Activity calls are given as the source filed them. The calls are words filed in the database; no cut-off is given here.

Turning to `S=C(SSc1ncccn1)N1CCOCC1`, the outcome in data set [1], in [5] and in data set [9] was Active. Besides, the IC50 in data set [2] and in [4] was 5.5 µg/mL (≈ 20.1 µM) each time. Also, the MIC (as a rule, the least concentration at which growth counts as inhibited) in data set [2] was 0.97 µg/mL (≈ 3.55 µM). Also, the Activity entry in data set [3], in data set [6], in data set [7] and in data set [8] was “Dose-dependent effect” in each case. The LC50 (as a rule, the concentration lethal to half of the exposed cells or organisms) in data set [7] is 6.17 µg/mL (≈ 22.6 µM).

Regarding `S=C(SSc1ccccn1)N1CCCCC1`, in data set [2], the IC50 (in general, the concentration needed to halve the response being measured) turned out to be 24.3 µg/mL (≈ 89.9 µM) and the MIC came out at 8.69 µg/mL (≈ 32.1 µM). Moreover, the 50% lethal concentration (LC50) in data set [7] was determined as 97.3 µg/mL (≈ 360 µM).

Regarding `Cc1ccc(SSC(=S)N2CCC(Cc3ccccc3)CC2)cc1`, in [2], the IC50 worked out at 19.6 µg/mL (≈ 52.6 µM) and the MIC was determined as 1.22 µg/mL (≈ 3.27 µM). The LC50 in data set [7] was found to be 22.5 µg/mL (≈ 60.3 µM).

For `S=C(SSc1ccccn1)N1CCc2ccccc2C1`, in [2], the IC50 is 24.8 µg/mL (≈ 77.8 µM) and the minimal inhibitory concentration (MIC) was found to be 8.26 µg/mL (≈ 25.9 µM). Also, the LC50 in data set [7] came out at 99.2 µg/mL (≈ 311 µM).

With `Cc1ccc(SSC(=S)N2CCOCC2)cc1`, in [2], the half-inhibitory concentration (IC50) was determined as 19.9 µg/mL (≈ 69.7 µM) and the minimum inhibitory concentration (MIC) amounted to 6.63 µg/mL (≈ 23.2 µM). The compound further showed an LC50 in data set [7] of 79.6 µg/mL (≈ 279 µM).

Turning to `S=C(SSc1cccc2ccccc12)N1CCC(Cc2ccccc2)CC1`, in [2], the IC50 amounted to 60.7 µg/mL (≈ 148 µM) and the MIC was 20.2 µg/mL (≈ 49.4 µM). In [7], this compound displayed an LC50 of 243 µg/mL (≈ 593 µM).

For the compound `Cc1ccc(SSC(=S)N2CCCC2)cc1`, in [2], the concentration for half-maximal inhibition (IC50) worked out at 23.6 µg/mL (≈ 87.5 µM) and the MIC came to 7.86 µg/mL (≈ 29.2 µM). Further, in data set [7], the LC50 is 94.3 µg/mL (≈ 350 µM).

For `COc1ccc(SSC(=S)N2CCCCC2)cc1`, the outcome in data set [1], in data set [5] and in data set [9] was Active. Moreover, the IC50 in data set [2] and in [4] was 4.61 µg/mL (≈ 15.4 µM) each time. Further, the MIC in data set [2] was 2.3 µg/mL (≈ 7.68 µM). Moreover, the Activity entry in [3], in data set [6], in [7] and in data set [8] was “Dose-dependent effect” each time. In data set [7], this compound had an LC50 of 6.94 µg/mL (≈ 23.2 µM).

On to `S=C(SSc1ncccn1)N1CCC(Cc2ccccc2)CC1`, for which, in data set [2], the IC50 came to 59.9 µg/mL (≈ 166 µM) and the MIC was determined as 20 µg/mL (≈ 55.2 µM). In [7], the LC50 is 240 µg/mL (≈ 663 µM).

For the compound `S=C(SSc1ncccn1)N1CCc2ccccc2C1`, in data set [2], the IC50 was determined as 31.1 µg/mL (≈ 97.3 µM) and the MIC amounted to 10.4 µg/mL (≈ 32.4 µM). For the same compound, the LC50 in [7] was found to be 124 µg/mL (≈ 389 µM).

On to `S=C(SSc1cccc2ccccc12)N1CCOCC1`, for which, in data set [2], the IC50 amounted to 22.2 µg/mL (≈ 69.1 µM) and the MIC is 7.41 µg/mL (≈ 23 µM). This compound also gave an LC50 in data set [7] of 88.9 µg/mL (≈ 277 µM).

For `S=C(SSc1cccc2ccccc12)N1CCc2ccccc2C1`, in data set [2], the IC50 came out at 32.7 µg/mL (≈ 89 µM) and the MIC came to 10.9 µg/mL (≈ 29.7 µM). The LC50 in [7] was found to be 131 µg/mL (≈ 356 µM).

In the case of `S=C(SSc1cccc2ccccc12)N1CCCCC1`, the result in [1], in data set [10], in [5] and in data set [9] was Active. In addition, the IC50 in data set [2] and in data set [4] was 2.15 µg/mL (≈ 6.73 µM) each time. Further, the minimal inhibitory concentration (MIC) in data set [2] was 0.583 µg/mL (≈ 1.82 µM). Also, the Activity entry in data set [3], in data set [6], in [7] and in data set [8] was “Dose-dependent effect” in each case. In data set [7], the LC50 was 6.49 µg/mL (≈ 20.3 µM).

In the case of `COc1ccc(SSC(=S)N2CCc3ccccc3C2)cc1`, in data set [2], the IC50 is 31.4 µg/mL (≈ 90.4 µM) and the MIC was 10.5 µg/mL (≈ 30.1 µM). For the same compound, the LC50 in [7] stood at 126 µg/mL (≈ 361 µM).

With `S=C(SSc1ccccn1)N1CCOCC1`, in data set [2], the IC50 turned out to be 47.7 µg/mL (≈ 175 µM) and the minimal inhibitory concentration (MIC) was found to be 15.9 µg/mL (≈ 58.3 µM). Moreover, the LC50 in [7] came out at 191 µg/mL (≈ 700 µM).

As for `COc1ccc(SSC(=S)N2CCC(Cc3ccccc3)CC2)cc1`, in [2], the IC50 was found to be 62.1 µg/mL (≈ 159 µM) and the MIC was found to be 20.7 µg/mL (≈ 53.1 µM). The same compound displayed an LC50 in data set [7] of 248 µg/mL (≈ 638 µM).

Regarding `S=C(SSc1ncccn1)N1CCCCC1`, the IC50 amounted to 10.6 µg/mL (≈ 39.1 µM) in [11], 4.75 µg/mL (≈ 17.5 µM) in data set [2] and 4.75 µg/mL (≈ 17.5 µM) in data set [4]. Moreover, the outcome in data set [1], in [10], in data set [5] and in [9] was Active. Also, in data set [2], the MIC turned out to be 2.39 µg/mL (≈ 8.81 µM). For the same compound, the Activity result in data set [3], in [6], in data set [7] and in data set [8] was “Dose-dependent effect” throughout. Moreover, the selectivity ratio in data set [12] was determined as 5. This compound also showed an LC50 in data set [7] of 5.1 µg/mL (≈ 18.8 µM).

`COc1ccc(SSC(=S)N2CCOCC2)cc1`: in data set [2], the IC50 was found to be 20.1 µg/mL (≈ 66.6 µM) and the MIC is 6.69 µg/mL (≈ 22.2 µM). The LC50 in [7] stood at 80.3 µg/mL (≈ 266 µM).

As for `Cc1ccc(SSC(=S)N2CCc3ccccc3C2)cc1`, in data set [2], the IC50 was 32.1 µg/mL (≈ 96.9 µM) and the MIC was determined as 10.7 µg/mL (≈ 32.3 µM). Moreover, in data set [7], the LC50 amounted to 128 µg/mL (≈ 388 µM).

Take `S=C(SSc1ccccn1)N1CCC(Cc2ccccc2)CC1`: in [2], the IC50 stood at 59.1 µg/mL (≈ 164 µM) and the MIC was 19.7 µg/mL (≈ 54.7 µM). In addition, the LC50 in data set [7] was determined as 237 µg/mL (≈ 656 µM).

`S=C(SSc1cccc2ccccc12)N1CCCC1`: in data set [2], the concentration for half-maximal inhibition (IC50) was determined as 22.6 µg/mL (≈ 73.9 µM) and the MIC was determined as 7.52 µg/mL (≈ 24.6 µM). In data set [7], this compound came in with an LC50 of 90.3 µg/mL (≈ 296 µM).

With `COc1ccc(SSC(=S)N2CCCC2)cc1`, in [2], the IC50 came to 24.2 µg/mL (≈ 85 µM) and the MIC worked out at 8.08 µg/mL (≈ 28.3 µM). The compound further yielded a median lethal concentration (LC50) in data set [7] of 97 µg/mL (≈ 340 µM).
